# Measurements as given in paper PMC2847506 (Phytochemistry, 2010).
# Legend:
# [1] = system: HT-29 human colon cancer cell line; test: Cytotoxic activity against the HT-29 cell line; format: cell-based; settings: for Cytotoxicity ED50: HT-29 cells
# NF-κB p65 (RelA) subunit = NF-κB p65 (RelA) subunit (Homo sapiens, UniProt Q04206); test: Enzyme-based ELISA NF-κB; format: biochemical
# HT-29 human cancer cells = test: In vivo hollow fiber assay, HT-29; design: species or system human cells in host mice; settings: HT29, ip administration, 0.5 to 10 mg per kg per day for four days
# Summary of the method: (§1)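 Murine hollow fiber model following an NCI procedure, with human cancer cells (HT-29, LNCaP, MCF-7) held in fibers. Test compound given ip at 0.5 to 10 mg/kg per day for four days, in 5% EtOH plus 5% Tween 80 in physiologic saline. Paclitaxel positive control at 2.0 mg/kg per day for four days.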
# [2] = system: LNCaP (hormone-dependent human prostate cancer); test: In vivo hollow fiber assay, LNCaP; design: species or system human cells in host mice; settings: ip administration, 0.5 to 10 mg per kg per day for four days
# Summary of the method: as §1
# [3] = system: MCF-7 (human breast cancer); test: In vivo hollow fiber assay, MCF-7; design: species or system human cells in host mice; settings: MCF-7, ip administration, 0.5 to 10 mg per kg per day for four days
# Summary of the method: as §1
# [4] = Body weight of host mice in the hollow fiber assay; format: in vivo; settings: highest two doses (10 and 5 mg/kg/day), ip, over the course of the study
# Summary of the method: as §1
# [5] = Stability in solvents at room temperature; format: physicochemical; settings: kept in CDCl3 or deuteriobenzene at room temperature; [2+2] addition
# [6] = system: P-388 lymphocytic murine leukemia; settings: ref Herz et al., 1981; cited from earlier work
# NF-κB p65 (RelA) subunit, sequence (Q04206 whole entry, species assumed): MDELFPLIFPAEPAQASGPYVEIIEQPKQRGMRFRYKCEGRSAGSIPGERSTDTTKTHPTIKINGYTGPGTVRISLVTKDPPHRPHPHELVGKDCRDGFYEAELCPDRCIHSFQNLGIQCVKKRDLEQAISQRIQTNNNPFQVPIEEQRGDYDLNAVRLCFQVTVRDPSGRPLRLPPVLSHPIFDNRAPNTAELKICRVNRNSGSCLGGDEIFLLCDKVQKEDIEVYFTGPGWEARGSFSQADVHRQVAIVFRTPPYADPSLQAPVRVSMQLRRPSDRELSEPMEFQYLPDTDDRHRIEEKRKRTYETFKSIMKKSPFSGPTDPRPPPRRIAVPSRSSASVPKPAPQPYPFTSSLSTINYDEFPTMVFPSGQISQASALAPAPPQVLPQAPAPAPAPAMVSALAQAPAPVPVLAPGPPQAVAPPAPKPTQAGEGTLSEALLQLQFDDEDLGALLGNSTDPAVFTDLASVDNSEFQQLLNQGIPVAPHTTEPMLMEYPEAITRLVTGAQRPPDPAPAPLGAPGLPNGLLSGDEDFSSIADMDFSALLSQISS
Substance,Cytotoxicity ED50 [1] [µM],NF-κB Inhibition ED50 (NF-κB p65 (RelA) subunit) [µM],change of potency of the inhibitory effect on HT-29 cells relative to compound 3 ([1]; tiglate instead of methacrylate on C-8),inhibition of proliferation in hollow fibers (HT-29 human cancer cells),inhibition of proliferation in hollow fibers [2],inhibition of proliferation in hollow fibers [3],body weight loss [4],stability in solvents [5],in vivo antitumor activity [6]
2-epi-glaucolide E [Compound 5],9.4,> 10,–,–,–,–,–,–,–
"2α,13-diacetoxy-4α-hydroxy-8α-methacryloyloxybourbonen-12,6α-olide [Compound 6]",–,2.8,–,–,–,–,–,–,–
8-desacyl-13-acetoxyrolandrolide-8-O-tiglate [Compound 4],1.5,–,decreased around ten times,–,–,–,–,–,–
13-acetoxyrolandrolide [Compound 3],0.16,7.1,–,no inhibition of proliferation was observed,no inhibition of proliferation was observed,no inhibition of proliferation was observed,up to 20%,partially transformed to compound 6,weak
